Experimental findings from ChEMBL document CHEMBL1132449, “Pyrroloquinoxaline derivatives as high-affinity and selective 5-HT(3) receptor agonists: synthesis, further structure-activity relationships, and biological studies” (J Med Chem, 1999) are described below.

For assay [1], the target named is T1, Serotonin 3 (5-HT3) receptor (Rattus norvegicus, UniProt P35563+Q9JJ16).
T1 sequence (P35563 whole entry): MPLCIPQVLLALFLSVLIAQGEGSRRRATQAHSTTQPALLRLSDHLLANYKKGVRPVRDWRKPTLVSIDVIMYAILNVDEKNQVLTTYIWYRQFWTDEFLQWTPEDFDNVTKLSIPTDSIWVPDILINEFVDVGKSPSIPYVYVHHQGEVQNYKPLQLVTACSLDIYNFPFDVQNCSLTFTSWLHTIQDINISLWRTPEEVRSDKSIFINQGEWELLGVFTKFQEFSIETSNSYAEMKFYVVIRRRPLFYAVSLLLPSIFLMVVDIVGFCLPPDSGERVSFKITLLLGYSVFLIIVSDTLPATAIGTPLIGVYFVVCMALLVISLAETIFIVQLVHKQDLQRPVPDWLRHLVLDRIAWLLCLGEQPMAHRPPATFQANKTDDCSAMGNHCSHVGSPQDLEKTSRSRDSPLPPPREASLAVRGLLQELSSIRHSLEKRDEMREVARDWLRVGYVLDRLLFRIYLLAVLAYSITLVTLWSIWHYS
T1 sequence (Q9JJ16 whole entry): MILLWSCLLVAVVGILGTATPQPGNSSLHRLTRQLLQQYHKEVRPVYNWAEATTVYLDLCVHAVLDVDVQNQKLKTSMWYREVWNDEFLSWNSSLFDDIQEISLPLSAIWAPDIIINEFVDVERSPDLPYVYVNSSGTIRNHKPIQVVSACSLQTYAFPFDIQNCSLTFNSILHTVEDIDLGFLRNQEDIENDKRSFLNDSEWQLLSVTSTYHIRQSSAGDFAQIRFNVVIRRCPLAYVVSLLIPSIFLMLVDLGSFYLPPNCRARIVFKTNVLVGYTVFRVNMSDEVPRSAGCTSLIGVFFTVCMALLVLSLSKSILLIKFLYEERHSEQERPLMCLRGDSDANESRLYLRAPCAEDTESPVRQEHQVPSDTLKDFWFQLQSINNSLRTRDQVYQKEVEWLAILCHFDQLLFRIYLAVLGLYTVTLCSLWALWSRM
Kind of assay: Binding affinity against 5-hydroxytryptamine 3 (5-HT3) receptor from rat cortical homogenate using [3H]zacopride as radioligand. An outline of the steps:
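Male rat cortices, stored at -80 °C, were homogenized in ice-cold 25 mM Tris HCl pH 7.4 and spun at 50000g. Membranes were preincubated 10 min at 37 °C, washed, and resuspended with 10 µM pargyline (10 mg tissue/sample). They were incubated with 0.4 nM (final) [3H]zacopride for 30 min at 25 °C, filtered through PEI-treated GF/B and counted. IC50 came from dose-inhibition curves, mean ± SEM of three determinations.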

The target of assay [2] is Serotonin 3 (5-HT3) receptor. Kind of assay: Effective concentration against 5-Hydroxytryptamine 3 receptor by measuring [14C]guanidinium uptake on NG108-15 cells. The format is functional, cell-based.
Assay [3] deals with NG108-15. Kind of assay: The compound was tested for efficacy against 5-Hydroxytryptamine 3 receptor by measuring [14C]guanidinium uptake on NG108-15 cells; PA=Partial agonist. The format is functional, cell-based. Conditions: filed as partial agonist. An outline of the steps:
(§1)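 NG108-15 cells, grown 2 days, were washed in HEPES saline pH 7.4. They were exposed 10 min at 37 °C to buffer (135 mM NaCl, 10 mM guanidinium) with […] [14C]guanidinium, 1 mM 5-HT, […] and/or 8 drug concentrations. Cells were washed in ice-cold choline buffer, dissolved in NaOH and counted by scintillation. Assays run in triplicate.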

Assay [4] relates to NG108-15. Put plainly: The compound was tested for efficacy against 5-Hydroxytryptamine 3 receptor by measuring [14C]guanidinium uptake on NG108-15 cells.; A = Agonist. The format is functional, cell-based. Conditions: filed as agonist. In short, it runs like this: as §1

In assay [1], `c1ccc(CN2CCN(c3nc4cccnc4n4cccc34)CC2)cc1` came in with an IC50 of 2.3 nM. This compound displayed an EC50 in assay [2] of 32 nM. The Efficacy result in the assay with NG108-15 [3] is “Partial agonist”. For `Cc1cc2nc(N3CCN(C)CC3)c3cccn3c2cc1C`, in assay [1], the IC50 was determined as 30 nM. As to `CN1CCN(c2nc3cc(Cl)c(Cl)cc3n3cccc23)CC1`, in assay [1], the IC50 is 97 nM. This IC50 is about 3.2-fold higher than that of the compound before.

The compound `O=C(O)CN1CCN(c2nc3cccc(F)c3n3cccc23)CC1` returned an IC50 in assay [1] of 920 nM. The compound `OCCN1CCN(c2nc3cc(F)ccc3n3cccc23)CC1` registered an IC50 in assay [1] of 2.6 nM. In addition, the concentration giving a half-maximal response (EC50) in assay [2] was 2.4 nM. The Efficacy result in the assay on NG108-15 [4] was “Agonist”.

In turn, `Clc1cc2nc(N3CCN(Cc4ccccc4)CC3)c3cccn3c2cc1Cl` showed an IC50 in assay [1] of 118 nM. Same read-out and setting: then `Cc1cc2nc(N3CCNCC3)c3cccn3c2cc1C`, with 113 nM. In assay [1], `CN1CCN(c2nc3cccnc3n3ccnc23)CC1` registered an IC50 of 6.6 nM. The same measure, in the same setting: then `CN1CCN(C2=NC=CN3CCN=C23)CC1`, with 3650 nM; and `CN1[C@@H]2CC[C@H]1C[C@@H](OC(=O)c1cc(Cl)cc(Cl)c1)C2` [BEMESETRON], with 97 nM. Regarding `CN1CCN(c2nccn3cccc23)CC1`, in assay [1], the IC50 amounted to 1930 nM.

In assay [1], `Cc1ccc2c(c1)nc(N1CCN(Cc3ccccc3)CC1)c1cccn12` yielded an IC50 of 24 nM.

Take `OCCN1CCN(c2nc3cccnc3n3ccnc23)CC1`: the IC50 in assay [1] came out at 38 nM. Against the preceding compound, the IC50 is about 1.6-fold higher. Same read-out and setting: then `c1csc(CN2CCN(c3nc4ccccc4n4cccc34)CC2)c1`, with 22 nM; and `Fc1cccc2nc(N3CCN(CC4N=NN=N4)CC3)c3cccn3c12`, with 690 nM. Compound `CN1CCN(c2nc3cc(O)ccc3n3cccc23)CC1` returned an IC50 in assay [1] of 0.67 nM. In addition, the EC50 in assay [2] stood at 1.6 nM. Besides, the Efficacy result in the assay with NG108-15 [4] is “Agonist”. Compound `Cc1cc2nc(N3CCN(Cc4ccccc4)CC3)c3cccn3c2cc1C` yielded an IC50 in assay [1] of 44 nM. Turning to `Fc1ccc2c(c1)nc(N1CCN(Cc3ccccc3)CC1)c1cccn12`, the IC50 in assay [1] is 13 nM. The midpoint of the response in assay [2], the EC50, lay at 4.2 nM. Moreover, the Efficacy result with NG108-15 [3] is “Partial agonist”. In assay [2], `CN1CCN(c2nc3cc(F)ccc3n3cccc23)CC1` gave an EC50 of 3 nM. Moreover, the Efficacy result in the assay with NG108-15 [4] is “Agonist”. Compound `CN1CCN(c2nc3ccccc3c3ccnn23)CC1` gave a 50% inhibitory concentration (IC50) in assay [1] of 1.6 nM. For the same compound, in assay [2], it took 2.7 nM to reach a half-maximal effect (EC50). Moreover, the Efficacy entry in the assay on NG108-15 [4] is “Agonist”. As to `Cc1ccc2c(c1)nc(N1CCNCC1)c1cccn12`, in assay [1], the IC50 worked out at 16.4 nM. Compound `Fc1ccc2c(c1)nc(N1CCN(Cc3cccs3)CC1)c1cccn12` returned a half-maximal inhibitory concentration (IC50) in assay [1] of 12 nM. In the case of `Fc1cccc2nc(N3CCN(Cc4cccs4)CC3)c3cccn3c12`, the IC50 in assay [1] was 60 nM.

`Cc1cccc2nc(N3CCN(Cc4ccc(Br)s4)CC3)c3cccn3c12` displayed an IC50 in assay [1] of 104 nM. Against the preceding compound, the IC50 is about 1.7-fold higher. Take `c1cnc2nc(N3CCNCC3)c3cccn3c2c1`: in assay [1], the half-inhibitory concentration (IC50) was determined as 3.1 nM. In assay [1], `CN1CCN(c2nc3ccccc3n3ccnc23)CC1` came in with a concentration for half-maximal inhibition (IC50) of 3.8 nM. Moreover, it took 15 nM to reach a half-maximal effect in assay [2] (EC50). Further, in the assay with NG108-15 [4], the Efficacy result was “Agonist”.

Compound `Fc1ccc2c(c1)nc(N1CCN(Cc3ccco3)CC1)c1cccn12` had an IC50 in assay [1] of 11 nM. In addition, the EC50 in assay [2] turned out to be 6.6 nM. Further, the Efficacy result in the assay with NG108-15 [3] was “Partial agonist”. Compound `Cc1cccc2nc(N3CCN(Cc4ccccc4)CC3)c3cccn3c12` showed an IC50 in assay [1] of 8.8 nM. In assay [2], this compound returned an EC50 of 12 nM. Besides, the Efficacy result in the assay on NG108-15 [4] is “Agonist”. Take `Fc1ccc2c(c1)nc(N1CCN(Cc3ccc(Br)o3)CC1)c1cccn12`: the IC50 in assay [1] was determined as 148 nM. `CN1CCN(c2nc3cc(OCc4ccccc4)ccc3n3cccc23)CC1`: in assay [1], the half-maximal inhibitory concentration (IC50) was found to be 225 nM. Compared with the last compound, the IC50 is about 1.5-fold higher. Take `CN1CCN(c2nc3cc(F)ccc3n3ccnc23)CC1`: in assay [1], the IC50 stood at 5.2 nM. This compound showed an EC50 in assay [2] of 7.2 nM. For the same compound, in the assay on NG108-15 [4], the Efficacy result was “Agonist”. `CN1CCN(c2nc3cc(C#N)ccc3n3cccc23)CC1` displayed an IC50 in assay [1] of 104 nM.
